According to article PMC9669183 (British journal of pharmacology, 2022):
Where “and” joins values, the source holds several entries; their conditions need not be identical. Equal entries are not always repeated.

Key:
α1β2γ2L GABAAR [1] = biological target: T1, α1β2γ2L GABAAR (Rattus norvegicus, UniProt P18508+P62813+P63138, INS375LLRMFSFK); assay: Drug combination; format: cell-based
α1β2γ2L GABAAR [2] = biological target: T1, α1β2γ2L GABAAR; assay: Modulation of steady-state response to saturating GABA, Xenopus oocytes; format: cell-based; conditions: 50 μM α7-PAM; 1 mM GABA
α1β3γ2L GABAAR [3] = biological target: T2, α1β3γ2L GABAAR (Homo sapiens, UniProt P14867+P18507+P28472); format: binding; conditions: for direct effect on fluorescence from α1β3γ2L-bound Gzn-OG (orthosteric site): 3-100 μM α7-PAM, no GABA
α1β2γ2L GABAAR [4] = biological target: T1, α1β2γ2L GABAAR; format: cell-based; conditions: for potentiation of the response to low GABA (% of control): 50 μM α7-PAM, 2-5 μM GABA (PA<0.10), 100% = no effect, mean±SEM; for free energy change (ΔG) towards stabilizing the active state: co-agonist concerted transition model
α1β2γ2L GABAAR [5] = biological target: T1, α1β2γ2L GABAAR; assay: Direct activation, two-electrode voltage clamp in Xenopus oocytes; format: cell-based; conditions: 50 μM α7-PAM; n=5 oocytes/drug; mean±SEM
α4β2δ GABAA receptor = α4β2δ GABAA receptor (Homo sapiens, UniProt O14764+P47870+P48169); assay: Effect on α4β2δ receptor during long drug applications, oocytes; format: cell-based
Sequence of α4β2δ GABAA receptor (P48169 36-554): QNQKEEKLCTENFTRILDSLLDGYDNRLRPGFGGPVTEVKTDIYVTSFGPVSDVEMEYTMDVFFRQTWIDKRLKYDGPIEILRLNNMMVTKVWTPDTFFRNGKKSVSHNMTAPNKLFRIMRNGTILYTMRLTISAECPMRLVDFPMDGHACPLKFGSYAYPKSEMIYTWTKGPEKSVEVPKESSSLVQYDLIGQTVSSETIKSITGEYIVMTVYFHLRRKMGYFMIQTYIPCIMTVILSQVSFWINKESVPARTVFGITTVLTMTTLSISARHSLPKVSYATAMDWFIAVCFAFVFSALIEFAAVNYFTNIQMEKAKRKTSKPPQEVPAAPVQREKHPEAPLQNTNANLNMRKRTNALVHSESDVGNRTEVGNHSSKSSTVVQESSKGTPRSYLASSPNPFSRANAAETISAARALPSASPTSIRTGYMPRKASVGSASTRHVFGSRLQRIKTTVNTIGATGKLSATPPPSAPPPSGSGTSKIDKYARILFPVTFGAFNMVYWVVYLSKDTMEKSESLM
Sequence of α4β2δ GABAA receptor (P47870 25-512 limits assumed): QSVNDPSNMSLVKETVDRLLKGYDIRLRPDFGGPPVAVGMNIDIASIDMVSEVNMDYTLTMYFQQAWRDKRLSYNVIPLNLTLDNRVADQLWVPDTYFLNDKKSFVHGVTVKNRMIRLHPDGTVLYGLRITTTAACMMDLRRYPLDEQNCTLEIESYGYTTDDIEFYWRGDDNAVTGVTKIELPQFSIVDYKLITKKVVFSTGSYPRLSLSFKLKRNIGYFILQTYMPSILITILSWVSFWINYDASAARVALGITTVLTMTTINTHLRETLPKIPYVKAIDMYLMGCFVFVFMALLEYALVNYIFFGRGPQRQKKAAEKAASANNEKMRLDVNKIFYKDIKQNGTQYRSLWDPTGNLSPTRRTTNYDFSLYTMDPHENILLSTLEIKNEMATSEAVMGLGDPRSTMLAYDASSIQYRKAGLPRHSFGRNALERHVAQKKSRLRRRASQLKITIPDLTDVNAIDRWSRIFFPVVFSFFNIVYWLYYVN
Sequence of α4β2δ GABAA receptor (O14764 25-452): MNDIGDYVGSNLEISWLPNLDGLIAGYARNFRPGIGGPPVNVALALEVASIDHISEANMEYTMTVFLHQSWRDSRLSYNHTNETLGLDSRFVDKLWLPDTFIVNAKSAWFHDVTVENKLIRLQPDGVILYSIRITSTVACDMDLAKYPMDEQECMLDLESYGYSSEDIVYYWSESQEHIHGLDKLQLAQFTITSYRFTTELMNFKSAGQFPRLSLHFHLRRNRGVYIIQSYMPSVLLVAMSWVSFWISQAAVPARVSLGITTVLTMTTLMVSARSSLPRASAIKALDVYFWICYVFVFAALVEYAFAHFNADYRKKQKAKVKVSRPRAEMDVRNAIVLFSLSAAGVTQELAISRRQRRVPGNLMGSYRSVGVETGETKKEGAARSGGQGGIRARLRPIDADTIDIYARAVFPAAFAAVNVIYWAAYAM
In short: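 Human α4β2δ GABAA receptors were expressed in Xenopus laevis oocytes by injecting 3.5-6 ng total cRNA per oocyte. Oocytes were held 1-2 days in ND96 (pH 7.4) with Na pyruvate and antibiotics. Currents were recorded by two-electrode voltage clamp.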

α1(L232C)β2γ2L GABAAR = α1(L232C)β2γ2L GABAAR (Rattus norvegicus, UniProt P18508+P62813+P63138, INS375LLRMFSFK/L258C); assay: Potentiation of low GABA response, mutant receptor in oocytes; format: cell-based; conditions: 50 μM; low GABA PA<0.10; mean±SEM
α1(M236C)β2γ2L GABAAR = α1(M236C)β2γ2L GABAAR (Rattus norvegicus, UniProt P18508+P62813+P63138, INS375LLRMFSFK/M262C); assay: as above; format: cell-based; conditions: 50 μM; low GABA PA<0.10; mean±SEM
[6] = test system: binary αβ GABAA receptors (α1β2, α1β3); assay: Potentiation of binary αβ receptors compared with ternary αβγ, oocytes; format: cell-based
α1β2γ2L(L246C) GABAAR = α1β2γ2L(L246C) GABAAR (Rattus norvegicus, UniProt P18508+P62813+P63138, INS375LLRMFSFK/L284C); assay: Potentiation of low GABA response, mutant receptor in oocytes; format: cell-based; conditions: 50 μM; low GABA PA<0.10; mean±SEM
α1(A291W)β2γ2L GABAAR = α1(A291W)β2γ2L GABAAR (Rattus norvegicus, UniProt P18508+P62813+P63138, A317W/INS375LLRMFSFK); assay: as above; format: cell-based; conditions: 50 μM; low GABA PA<0.10; mean±SEM
α1β2γ2L(S280C) GABAAR = α1β2γ2L(S280C) GABAAR (Rattus norvegicus, UniProt P18508+P62813+P63138, INS375LLRMFSFK/S318C); assay: as above; format: cell-based; conditions: 50 μM; low GABA PA<0.10; mean±SEM
α1(Q241L)β2γ2L GABAAR = α1(Q241L)β2γ2L GABAAR (Rattus norvegicus, UniProt P18508+P62813+P63138, INS375LLRMFSFK/Q268L); assay: as above; format: cell-based; conditions: 50 μM; low GABA PA<0.10; mean±SEM
α1β2(M286W)γ2L GABAAR = α1β2(M286W)γ2L GABAAR (Rattus norvegicus, UniProt P18508+P62813+P63138, INS375LLRMFSFK/M310W); assay: as above; format: cell-based; conditions: 50 μM; low GABA PA<0.10; mean±SEM
α1β3γ2L GABAAR [7] = biological target: T2, α1β3γ2L GABAAR; assay: Potentiation of low GABA response, oocytes; format: cell-based; conditions: 50 μM; low GABA PA<0.10; mean±SEM
α1β3(L231C)γ2L GABAAR = α1β3(L231C)γ2L GABAAR (Homo sapiens, UniProt P14867+P18507+P28472, L256C); assay: Potentiation of low GABA response, mutant receptor in oocytes; format: cell-based; conditions: 50 μM; low GABA PA<0.10; mean±SEM
α4β2 nicotinic receptor = conditions: at high μM concentrations; ref Arias et al., 2011; Timmermann et al., 2007; cited from earlier work
α1β2γ2L(I242C) GABAAR = α1β2γ2L(I242C) GABAAR (Rattus norvegicus, UniProt P18508+P62813+P63138, I280C/INS375LLRMFSFK); assay: Potentiation of low GABA response, mutant receptor in oocytes; format: cell-based; conditions: 50 μM; low GABA PA<0.10; mean±SEM
α1β2(N265M)γ2L GABAAR = α1β2(N265M)γ2L GABAAR (Rattus norvegicus, UniProt P18508+P62813+P63138, INS375LLRMFSFK/N289M); assay: as above; format: cell-based; conditions: 50 μM; low GABA PA<0.10; mean±SEM
α1β2γ2L GABAAR [8] = biological target: T1, α1β2γ2L GABAAR; assay: Potentiation of receptors activated by allosteric agonists; format: cell-based
α1β3(M227C)γ2L GABAAR = α1β3(M227C)γ2L GABAAR (Homo sapiens, UniProt P14867+P18507+P28472, M252C); assay: Potentiation of low GABA response, mutant receptor in oocytes; format: cell-based; conditions: 50 μM; low GABA PA<0.10; mean±SEM
α3β4 nicotinic receptor = conditions: at high μM concentrations; ref Arias et al., 2011; Timmermann et al., 2007; cited from earlier work
[9] = c 0.804, KR,PNU-120596 constrained to 10 μM
[10] = c 0.804, KR,PNU-120596 constrained to 50 μM
[11] = c 0.804, KR,PNU-120596 constrained to 100 μM
[12] = 0.5 μM GABA+20 μM NS-1738+25 μM PAM-2

SMILES: COc1cc(OC)c(NC(=O)Nc2cc(C)on2)cc1Cl [PNU-120596, N-(5-Cl-2,4-dimethoxyphenyl)-N’-(5-methyl-3-isoxazolyl)-urea]
- PA of response to low GABA+NS-1738 with PNU-120596 coapplied (α1β2γ2L GABAAR [1]; 0.1-0.5 μM GABA+10 μM NS-1738+50 μM PNU-120596, 5 oocytes): 0.074±0.024
- predicted PA for GABA+NS-1738+PNU-120596, distinct site model (α1β2γ2L GABAAR [1]; [9]): 0.114
- predicted PA for GABA+NS-1738+PNU-120596, same site model (α1β2γ2L GABAAR [1]; [9]): 0.047
- predicted PA for GABA+NS-1738+PNU-120596, distinct site model (α1β2γ2L GABAAR [1]; [10]): 0.103
- predicted PA for GABA+NS-1738+PNU-120596, same site model (α1β2γ2L GABAAR [1]; [10]): 0.065
- predicted PA for GABA+NS-1738+PNU-120596, distinct site model (α1β2γ2L GABAAR [1]; [11]): 0.097
- predicted PA for GABA+NS-1738+PNU-120596, same site model (α1β2γ2L GABAAR [1]; [11]): 0.073
- steady-state response to saturating GABA in presence of α7-PAM (% of control) (α1β2γ2L GABAAR [2]): 90±2 % of control
- shift in GABA F/Fo curves (α1β3γ2L GABAAR [3]; 3-10 μM α7-PAM): Leftward shift
- direct effect on fluorescence from α1β3γ2L-bound Gzn-OG (orthosteric site) (α1β3γ2L GABAAR [3]): do not modify fluorescence
- potentiation of the response to low GABA (% of control) (α1β2γ2L GABAAR [4]): 133±11 % of control
- free energy change (ΔG) towards stabilizing the active state (α1β2γ2L GABAAR [4]): -0.26 ± 0.04 kcal/mol and -0.26 kcal/mol
- potentiation EC50 (Hill equation) (α1β2γ2L GABAAR [4]; coapplied with low GABA (PA=0.05-0.13)): the fits did not converge
- direct activation: response as % of the peak response to 1 mM GABA+50 μM propofol (α1β2γ2L GABAAR [5]): 0.38±0.09%

SMILES: Cc1ccc(NC(=O)/C=C/c2ccco2)cc1 [PAM-2, (E)-3-(furan-2-yl)-N-(p-tolyl)-acrylamide]
- effect on the α4β2δ receptor (α4β2δ GABAA receptor): inhibited
- calculated PA for GABA+NS-1738+PAM-2, distinct site model (α1β2γ2L GABAAR [1]; [12]): 0.267±0.065
- calculated PA for GABA+NS-1738+PAM-2, same site model (α1β2γ2L GABAAR [1]; [12]): 0.146±0.043
- observed PA of response to GABA+NS-1738+PAM-2 (α1β2γ2L GABAAR [1]; [12]): 0.158±0.044
- observed PA in the presence of R(+)-etomidate+α7-PAM (α1β2γ2L GABAAR [1]; 50 μM α7-PAM, R(+)-etomidate): 0.050±0.013
- predicted PA for R(+)-etomidate+α7-PAM, distinct site model (α1β2γ2L GABAAR [1]; 50 μM α7-PAM, R(+)-etomidate): 0.097±0.030
- predicted PA for R(+)-etomidate+α7-PAM, same site model (α1β2γ2L GABAAR [1]; 50 μM α7-PAM, R(+)-etomidate): 0.008±0.002
- Potentiation (% of control), α1(L232C)β2γ2L (α1(L232C)β2γ2L GABAAR): 197 ± 8% % of control
- Potentiation (% of control), α1(M236C)β2γ2L (α1(M236C)β2γ2L GABAAR): 176 ± 11% % of control
- magnitude of potentiation in binary αβ vs ternary αβγ receptors [6]: similar
- Potentiation (% of control), α1β2γ2L(L246C) (α1β2γ2L(L246C) GABAAR): 147 ± 7% % of control
- steady-state response to saturating GABA in presence of α7-PAM (% of control) (α1β2γ2L GABAAR [2]): 70±4 % of control
- Potentiation (% of control), α1(A291W)β2γ2L (α1(A291W)β2γ2L GABAAR): 130 ± 7% % of control
- decrease in GABA Ki between 0 (control) and 100 μM α7-PAM (α1β3γ2L GABAAR [3]; 100 μM α7-PAM): 3.8 fold
- direct effect on fluorescence from α1β3γ2L-bound Gzn-OG (orthosteric site) (α1β3γ2L GABAAR [3]): do not modify fluorescence
- Potentiation (% of control), α1β2γ2L(S280C) (α1β2γ2L(S280C) GABAAR): 233 ± 16% of control
- Potentiation (% of control), α1(Q241L)β2γ2L (α1(Q241L)β2γ2L GABAAR): 382 ± 29% of control
- Potentiation (% of control), α1β2(M286W)γ2L (α1β2(M286W)γ2L GABAAR): 181 ± 12% % of control
- Potentiation (% of control), α1β3γ2L (α1β3γ2L GABAAR [7]): 176 ± 12% % of control
- Potentiation (% of control), α1β3(L231C)γ2L (α1β3(L231C)γ2L GABAAR): 153 ± 11% of control
- effect on the heteromeric α4β2 nicotinic receptor (α4β2 nicotinic receptor): inhibit
- Potentiation (% of control), α1β2γ2L(I242C) (α1β2γ2L(I242C) GABAAR): 189 ± 11% % of control
- EC50 (α1β2γ2L GABAAR [4]): 26 ± 8 µM
- Kd (α1β2γ2L GABAAR [4]): 24.8 ± 10.5 µM
- potentiation of the response to low GABA (% of control) (α1β2γ2L GABAAR [4]): 300 ± 43 % of control
- free energy change (ΔG) towards stabilizing the active state (α1β2γ2L GABAAR [4]): -0.76 kcal/mol
- Potentiation (% of control), α1β2(N265M)γ2L (α1β2(N265M)γ2L GABAAR): 124 ± 6% % of control
- potentiation of currents elicited by propofol (% of control) (α1β2γ2L GABAAR [8]; 50 μM α7-PAM, 10 μM propofol): 123±9 % of control
- potentiation of the response to phenobarbital (% of control) (α1β2γ2L GABAAR [8]; 50 μM α7-PAM, 1 mM phenobarbital, n=5): 103±6 % of control
- potentiation of the peak response to R(+)-etomidate (% of control) (α1β2γ2L GABAAR [8]; 50 μM α7-PAM, 2-4 μM R(+)-etomidate): 140±17 % of control
- direct activation: response as % of the peak response to 1 mM GABA+50 μM propofol (α1β2γ2L GABAAR [5]): 0.70±0.19%
- Potentiation (% of control), α1β3(M227C)γ2L (α1β3(M227C)γ2L GABAAR): 163 ± 12% of control
- effect on the heteromeric α3β4 nicotinic receptor (α3β4 nicotinic receptor): inhibit

SMILES: CCOC(=O)c1cncn1[C@H](C)c1ccccc1 [R(+)-etomidate, R-1-(1-ethylphenyl)imidazole-5-ethyl ester]
- PA of response to R(+)-etomidate alone (α1β2γ2L GABAAR [8]; 2-4 μM R(+)-etomidate): 0.053±0.015 and 0.041±0.013
